Shown are actives, neighbours in structure and some others; about 4% of the full set was active somewhere.
CHO parental Ca – counter-screen: ATP calcium response change in parental CHO cells | 330,000 tested, 0.63% active | inhibition, % at 5.6 µM | parental CHO-K1, ATP-induced calcium, Fluo-8 fluorescence;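 active = inhibition above that plate's mean sample inhibition plus 3 SD, cut at about 26% in these data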
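Test system: parental CHO cells; detection: calcium-sensitive Fluo-8 fluorescence; evaluation: percent inhibition of calcium signal; also added: ATP as calcium-mobilizing challenge; repeats: one well per compound; control set: ATP-challenged DMSO wells low, unchallenged DMSO wells high; compound: single nominal dose of 5.6 µM per compound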
NTR1 ag – activates human neurotensin receptor 1 | P30989 | NTR1-U2OS beta-arrestin-GFP spot imaging, agonist mode | activation, % at 20 µM | 330,000 tested, 0.17% active | AID 493036;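 active = activation at or above 40% of the spot to cytoplasm intensity ratio, with at least 20 cells analyzed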
OX1R antag-1 – antagonists of human orexin 1 receptor; CHO/OX1R cells, Fluo-8 calcium fluorescence, orexin A; 330,000 tested, 0.43% active; inhibition, % at 5 µM;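 active = inhibition above its plate's threshold, mean inhibition of all tested compounds on the plate plus 3 SD, cut at about 37% in these data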
TAAR1 antag – human TAAR1 antagonism; Q96RJ0; CHO RD-HGA16 TAAR1, Fluo-8 calcium fluorescence, antagonist; inhibition, % at 3 µM; 360,000 tested, 1.5% active; AID 624466;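 active = inhibition above a per-plate cutoff, the mean inhibition of test compounds on that plate plus 3 SD, cut at about 49% in these data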
Target sequence (Q96RJ0 whole entry, looked up): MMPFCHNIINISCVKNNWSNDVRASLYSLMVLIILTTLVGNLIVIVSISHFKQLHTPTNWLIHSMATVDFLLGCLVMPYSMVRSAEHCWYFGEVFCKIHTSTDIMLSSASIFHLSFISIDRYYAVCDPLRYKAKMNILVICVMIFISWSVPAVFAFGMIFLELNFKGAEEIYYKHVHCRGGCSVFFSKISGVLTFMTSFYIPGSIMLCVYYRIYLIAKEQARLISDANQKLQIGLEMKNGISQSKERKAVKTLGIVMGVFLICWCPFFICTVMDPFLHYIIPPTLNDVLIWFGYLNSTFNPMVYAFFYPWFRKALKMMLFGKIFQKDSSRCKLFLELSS
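Assay system: RD-HGA16 CHO cells with stable hTAAR1 and Gα16 / Reagent: EC80 β-phenethylamine stimulus / Doses: 3 µM, single point / Timing: dye loading 75 min at 37 °C, then 30 min room temperature / Measured by: Fluo-8 intracellular calcium dye fluorescence, real-time kinetic reads / Controls: vehicle wells and EC80 agonist wells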
OX1R antag-2 – blocks the human orexin 1 receptor. inhibition, % at 6.6 µM. OX1R-expressing cells, FRET antagonist read-out. O43613. AID 485270. 330,000 tested, 1.8% active; in the data active = inhibition mostly above about 38%, no sharp cut-off; inactive = mostly below about 40%
TAAR1 agonist – human TAAR1 agonism. CHO RD-HGA16 TAAR1, Fluo-8 calcium fluorescence; vehicle wells 0%, saturating PEA agonist 100%. activation, % at 3 µM. 360,000 tested, 0.99% active. Q96RJ0;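 active = activation above the mean activation of all test compounds in the run plus 3 SD, cut at about 38% in these data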
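System: CHO RD-HGA16 cells carrying human TAAR1 plus Gα16; Incubation: 17-24 h seeding, 75 min 37 °C dye, 30 min RT; Measured by: Fluo-8 fluorescence, 5 s baseline then 140 s kinetic read; Control set: DMSO and PEA EC100; Replication: single well for each compound.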
nonsel antag count – counter-screen for TAAR1 antagonists: nonselective antagonists; inhibition, % at 3 µM; counterscreen cell line, calcium fluorescence, antagonist mode; AID 651780; shares compounds with TAAR1 antag; 2,400 tested, 77% active; in the data active = inhibition above about 22%;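 also: CHO-Ga16 host cells stimulated with ATP at an EC80 level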
TAAR1 ant conf – human TAAR1 antagonism, confirmed; shares compounds with TAAR1 antag; TAAR1-expressing cells, fluorescence antagonist read-out; inhibition, % at 3 µM; 2,400 tested, 40% active; in the data active = inhibition above about 49%;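 also: CHO-Ga16 host cells challenged with agonist PEA near its EC80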
Ga16 nonsel ag – nonselective Ga16 agonism, counter-screen; Ga16-expressing cells, calcium fluorescence, agonist counterscreen; AID 651953; activation, % at 3 µM; shares compounds with TAAR1 antag; 2,400 tested, 18% active; in the data active = activation above about 12%
TAAR1 ag counter – TAAR1 agonism, antagonist counter-screen | shares compounds with TAAR1 antag | hTAAR1 cell line, fluorescence activation, agonist mode | activation, % at 3 µM | 2,400 tested, 2% active; in the data active = activation above about 37%;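 also: CHO cells stably expressing TAAR1 with calcium dye readout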
Hits are given with their value; - = inactive; . = no result shown.

SMILES	CHO parental Ca	NTR1 ag	OX1R antag-1	TAAR1 antag	OX1R antag-2	TAAR1 agonist	nonsel antag count	TAAR1 ant conf	Ga16 nonsel ag	TAAR1 ag counter
COc1cccc(-c2nn(-c3ccc(C)cc3)cc2C(=O)N(C)CC(=O)Nc2cccc(F)c2)c1	-	-	-	61	-	-	29	-	-	-
COCCN1C(=O)[C@H]2C[C@@]13O[C@H](c1ccc(C(F)(F)F)cc1)N=C3C[C@H](c1ccccc1)[C@H]2C	.	.	.	-	.	-	.	.	.	.
O=C(CN1CCC(NC(=O)C2CC2)CC1)Nc1cccc(F)c1	-	-	-	-	-	-	.	.	.	.
O=C(CSc1nnc(-c2ccc(O)cc2)o1)Nc1ccccc1	-	-	-	-	-	-	.	.	.	.
Cc1c(N=C2N=C(NC(=O)c3cccs3)c3ccccc32)c(=O)n(-c2ccccc2)n1C	-	-	-	59	-	-	42	49	18	-
CCOC(=O)C1=C[C@@H](C(C)C)N(S(=O)(=O)c2ccc([N+](=O)[O-])cc2)[C@H]1c1ccccc1	.	.	.	82	.	-	25	-	-	-
O=c1c2ccccc2nc(COc2ccccc2)n1/N=C/c1ccc(O)c(O)c1	-	-	-	68	-	-	-	-	-	-
O=C(Nc1cccc(-c2cnc3ccccc3n2)c1)c1cccc(NC(=O)c2ccco2)c1	-	-	-	74	49	-	39	63	12	-
CSc1ccc(S(=O)(=O)NCC(=O)OCC(=O)N(C)CC(=O)Nc2ccccc2Cl)cc1[N+](=O)[O-]	-	-	-	-	-	-	.	.	.	.
Cc1ccc(CNC(=O)c2ccc(COc3ccccc3)cc2)cc1	-	-	-	53	-	-	-	-	-	-
Cc1ccccc1OCc1nc2ccccc2c(=O)n1/N=C/c1cn[nH]c1-c1ccccc1	-	-	-	64	-	-	27	56	-	-
O=C(NCc1ccccc1)[C@H]1CCCN1C(=O)[C@H]1CCCN1C(=O)c1ccc(F)c(C(F)(F)F)c1	.	.	.	-	.	-	.	.	.	.
Cc1ccc2oc(C(=O)N3CCC(O)(c4ccccc4)CC3)c(C)c2c1	-	-	-	-	-	-	.	.	.	.
COc1ccc(Nc2cc(C(=O)NCc3ccco3)c3ccccc3n2)c(OC)c1	-	-	-	51	-	-	-	-	-	-
N#CC1(NC(=O)COC(=O)c2nccnc2N)CCCCC1	-	-	-	-	-	-	.	.	.	.
CC(C)NC(=S)NC(=O)c1ccc(Cl)cc1Cl	-	-	-	-	-	-	.	.	.	.
CCN(CC(=O)Nc1ccc(NC(C)=O)cc1)C(=O)c1ccc(N(C)S(=O)(=O)c2ccc(C)cc2)cc1	.	.	.	101	.	-	-	-	-	-
Cc1cc(C)c(C)c(S(=O)(=O)N2CCN(C(=O)c3cc(=O)[nH]c4ccccc34)CC2)c1C	-	-	-	55	-	-	34	56	13	-
CC(=O)c1cccc(NC(=O)c2cc(-c3ccco3)nc3ccccc23)c1	-	-	-	63	-	-	31	50	-	-
Cc1cc(/C=N\NC(=O)c2cccs2)c(C)n1-c1ccc2ncccc2c1	-	-	-	103	-	-	34	98	12	-
COc1ccc(N2CCN(C(=O)c3sc4ncn(CC(=O)N5CCCCC5C)c(=O)c4c3C)CC2)cc1 (stereo unspecified)	-	-	-	-	-	-	.	.	.	.
COC(=O)c1ccc(NC(=O)Nc2ccc(F)cc2F)cc1	-	-	-	-	-	-	.	.	.	.
Cc1ccccc1CCNC(=O)CCn1nc(C)c2c(C)n(-c3ccccc3)nc2c1=O	-	-	-	-	-	-	.	.	.	.
CC1CCCN(C(=O)CSc2ncccn2)C1 (stereo unspecified)	-	-	-	-	-	-	.	.	.	.
CC(C)OC(=O)[C@@H](Cc1ccccc1)N[C@H](/C=C/c1ccccc1)[C@@H](O)Cc1ccccc1	.	.	.	-	.	-	.	.	.	.
SMILES	CHO parental Ca	NTR1 ag	OX1R antag-1	TAAR1 antag	OX1R antag-2	TAAR1 agonist	nonsel antag count	TAAR1 ant conf	Ga16 nonsel ag	TAAR1 ag counter
O=S(=O)(NCc1ccccc1)c1cccc2cccnc12	-	-	-	-	-	-	.	.	.	.
CCC1Oc2ccc(C)cc2N(CC(=O)NCC2COc3ccccc3O2)C1=O (stereo unspecified)	-	-	-	67	-	-	24	49	-	-
Cc1ccc(C2NC(=O)c3n[nH]c(C(C)C)c32)cc1 (stereo unspecified)	.	.	.	-	.	-	.	.	.	.
O=C(OCc1ccc([N+](=O)[O-])cc1)C1CC(=O)N(CCc2ccccc2)C1 (stereo unspecified)	-	-	-	-	-	-	.	.	.	.
Cc1cccc(C(=O)OC(C)C(=O)Nc2ccc(S(=O)(=O)N3CCCC3)cc2)c1O (stereo unspecified)	-	-	-	68	-	-	36	55	12	-
COc1ccc(C2=NOC(Cn3nc(C(=O)NCc4cccs4)cc3-c3ccccc3)C2)cc1 (stereo unspecified)	-	-	-	77	-	-	40	51	-	-
CC(=O)OC(C=C(C)C)C/C(C)=C/COc1c2ccoc2cc2oc(=O)ccc12 (stereo unspecified)	.	.	.	70	.	-	28	54	-	-
C=CCNC(=O)c1ccccc1NC(=O)c1ccc(Cl)c(S(=O)(=O)Nc2ccccc2)c1	-	-	-	55	-	-	28	-	-	-
O=C(Nc1ccccc1N1CCOCC1)c1cc(-c2ccco2)nc2ccccc12	-	-	-	62	-	-	29	49	-	-
COc1ccc(-c2cn(Cc3ccc4ccccc4c3)nn2)cc1	-	-	-	106	-	-	46	81	-	-
CSCC[C@H](NC(=O)c1ccc2ccccc2c1)C(=O)N1CCC2(CC1)NCCc1[nH]cnc12	-	-	-	-	-	-	.	.	.	.
CCc1ccc(NC(=O)CN2CCCN(S(=O)(=O)c3ccc(F)cc3)CC2)cc1	-	-	-	-	-	-	.	.	.	.
CCCCCc1c(-c2ccccc2F)ncn1CCc1ccccc1OC	.	.	.	60	.	-	39	59	21	48
CSCCC(NC(=O)c1ccc([N+](=O)[O-])cc1Cl)C(=O)OCC(=O)NC1CCCC(C)C1C (stereo unspecified)	-	-	-	-	-	-	.	.	.	.
CCCCCn1cc(CCC(=O)Nc2ccc(Oc3cccnc3)cc2)c2ccccc21	.	.	.	-	.	-	.	.	.	.
CC(C)C[C@H]1COc2cc(NCc3ccc(Cl)c(Cl)c3)ccc2S(=O)(=O)N1	.	.	.	-	.	-	.	.	.	.
